From ChEMBL document CHEMBL1128573, “Synthesis and in vitro evaluation of 4-substituted N-(1,1-dimethylethyl)-3-oxo-4-androstene-17 beta-carboxamides as 5 alpha-reductase inhibitors and antiandrogens” (J Med Chem, 1995) come the findings set out here.

A short description of test [1]: In vitro inhibition of 5-alpha-dihydrotestosterone stimulated shionogi cell proliferation; NA is not active. Format: functional, Mus musculus. In a few lines: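 Shionogi mouse mammary carcinoma clone SEM-107 (passage 23), plated at 17400 cells/mL in MEM with 2% charcoal-treated FCS. Grown 13 days with medium changed every 3–4 days. Methanol-fixed, DNA content measured. IC50 by weighted iterative nonlinear least-squares regression; means ± SEM.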

The target of test [2] is T1, 3-oxo-5-alpha-steroid 4-dehydrogenase 1 (Homo sapiens, UniProt P18405).
T1 sequence (P18405 whole entry): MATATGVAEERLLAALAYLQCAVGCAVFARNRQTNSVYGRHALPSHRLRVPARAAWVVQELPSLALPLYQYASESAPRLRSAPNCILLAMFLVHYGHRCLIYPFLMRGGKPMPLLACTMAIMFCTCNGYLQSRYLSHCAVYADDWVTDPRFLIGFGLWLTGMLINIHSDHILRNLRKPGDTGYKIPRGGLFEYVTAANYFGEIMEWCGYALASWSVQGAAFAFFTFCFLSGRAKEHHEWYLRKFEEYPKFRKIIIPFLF
In words: In vitro inhibition of human tSteroid 5-alpha-reductase type I in transfected 293 cells using [3H]- delta4-Androstenedione as substrate. Format: cell-based, HEK293. A digest of the protocol: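 Homogenate of 293 cells transfected with human type 1 cDNA was the enzyme source. Compounds in ethanol were diluted in 50 mM Tris-HCl pH 7.5 with 20% glycerol and 1 mM EDTA. Screening was at 1 and 0.1 μM, with 12-point IC50 curves (0.1–1000 nM) for actives. Reactions used [3H]androstenedione and 500 μM NADPH for 60 min at 37 °C, followed by ether extraction, TLC and counting of androstanedione as % of control.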

In test [3] the target is T2, 3-oxo-5-alpha-steroid 4-dehydrogenase 2 (Homo sapiens, UniProt P31213).
T2 sequence (P31213 whole entry): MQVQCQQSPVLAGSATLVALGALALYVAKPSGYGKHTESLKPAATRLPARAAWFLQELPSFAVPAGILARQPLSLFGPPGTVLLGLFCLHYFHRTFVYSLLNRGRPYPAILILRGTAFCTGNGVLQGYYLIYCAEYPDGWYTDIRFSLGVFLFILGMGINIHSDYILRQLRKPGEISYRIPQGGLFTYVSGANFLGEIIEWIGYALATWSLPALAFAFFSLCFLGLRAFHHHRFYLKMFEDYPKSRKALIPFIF
Nature of the test: In vitro inhibition of human Steroid 5-alpha-reductase type 2 in transfected SW-13 cells using [3H]- delta4-Androstenedione as substrate. In kind it is cell-based. In a few lines: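 Homogenate of SW-13 cells transfected with human type II cDNA was the enzyme source. Compounds in ethanol were diluted in 50 mM Tris-HCl pH 7.5 with 20% glycerol and 1 mM EDTA. They were screened at 1 and 0.1 μM; those giving ≥50% inhibition at 1 μM were run at 12 concentrations, 0.1–1000 nM. Reactions used [3H]androstenedione and 500 μM NADPH for 60 min at 37 °C. Steroids were ether-extracted and TLC-separated, and androstanedione radioactivity was expressed as % of control.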

Test [4] in a line: In vitro inhibition of 5-alpha-dihydrotestosterone stimulated shionogi cell proliferation. Format: functional. As to conditions: Mus musculus. A digest of the protocol:
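Androgen-sensitive Shionogi mouse mammary carcinoma clone SEM-107 (passage 23) plated at 17400 cells/mL in MEM with 2% dextran-charcoal-treated FCS. Cells grew 13 days with medium changes every 3–4 days, then were methanol-fixed. DNA content was measured, and IC50 was fitted by weighted iterative nonlinear least squares.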

Test [5] addresses T1, 3-oxo-5-alpha-steroid 4-dehydrogenase 1. In words: In vitro inhibition of human Steroid 5-alpha-reductase type I in transfected 293 cells using [3H]- delta4-Androstenedione as substrate. In kind it is cell-based, HEK293. A digest of the protocol:
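Homogenate of 293 cells transfected with human type 1 5α-reductase cDNA was used as enzyme. Compounds were dissolved in ethanol and diluted in 50 mM Tris-HCl pH 7.5 with 20% glycerol and 1 mM EDTA. They were screened at 1 and 0.1 μM; those giving ≥50% inhibition at 1 μM were tested at 12 concentrations from 0.1 to 1000 nM. Incubation used [3H]androstenedione and 500 μM NADPH for 60 min at 37 °C, followed by ether extraction, TLC, and counting of androstanedione as % of control.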

Test [6] deals with T2, 3-oxo-5-alpha-steroid 4-dehydrogenase 2. In words: In vitro inhibition of human Steroid 5-alpha-reductase type 2 in transfected SW-13 cells using [3H]- delta4-Androstenedione as substrate; NA is not active. Format: cell-based. A digest of the protocol: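 Homogenate of SW-13 cells transfected with human type II cDNA. Compounds diluted in 50 mM Tris-HCl pH 7.5, 20% glycerol, 1 mM EDTA, first screened at 1 and 0.1 μM. Those reaching 50% inhibition at 1 μM were run at 12 levels, 0.1–1000 nM. Incubated with 5 nM [3H]androstenedione and 500 μM NADPH, 60 min, 37 °C. Ether extraction, TLC, androstanedione radioactivity as % of control.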

In test [7] the target is T1, 3-oxo-5-alpha-steroid 4-dehydrogenase 1. Nature of the test: In vitro inhibition of human Steroid 5-alpha-reductase type I in transfected 293 cells using [3H]- delta4-Androstenedione as substrate; NA is not active. In kind it is cell-based. As to conditions: hek293; call rule not given here. In a few lines: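 Homogenate of 293 cells transfected with human type 1 cDNA. Compounds diluted in 50 mM Tris-HCl pH 7.5, 20% glycerol, 1 mM EDTA, first screened at 1 and 0.1 μM. Those reaching 50% inhibition at 1 μM were run at 12 levels, 0.1–1000 nM. Incubated with 1 nM [3H]androstenedione and 500 μM NADPH, 60 min, 37 °C. Ether extraction, TLC, androstanedione radioactivity as % of control.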

What is called IC50 is the point on the concentration scale where inhibition reaches its midpoint. In the case of `[3H]C1CC2=CC(=O)CC[C@]2(C)[C@H]2CC[C@]3(C)C(=O)CC[C@H]3[C@H]12` (stereo partly specified), the results for the IC50 result in test [1], in test [2] and in test [3] were “Not Active”, 2700 nM and 83.9 nM, respectively.

Turning to `CC(C)(C)NC(=O)[C@H]1CCC2C3CCC4=C(S)C(=O)CC[C@]4(C)C3CC[C@@]21C` (stereo partly specified), the results for the IC50 in test [4], in test [2] and in test [3] were 279 nM, 709 nM and 437 nM, respectively.

With `CC(C)(C)NC(=O)[C@H]1CCC2C3CCC4=C(Cl)C(=O)CC[C@]4(C)C3CC[C@@]21C` (stereo partly specified), the IC50 in test [4] is 170 nM; in test [2], > 1000 nM; in test [3], 192 nM.

As to `CC(C)(C)NC(=O)[C@H]1CCC2C3CCC4=C(Br)C(=O)CC[C@]4(C)C3CC[C@@]21C` (stereo partly specified), the IC50 came to 184 nM in test [4], 981 nM in test [2] and 387 nM in test [3].

Consider `CC(C)(C)NC(=O)[C@H]1CCC2C3CCC4=C(O)C(=O)CC[C@]4(C)C3CC[C@@]21C` (stereo partly specified), for which the results for the IC50 in test [4], in test [2] and in test [3] were 242 nM, > 1000 nM and 172 nM, respectively.

As for `CC(C)(C)NC(=O)[C@H]1CC[C@H]2[C@@H]3CC[C@H]4NC(=O)C=C[C@]4(C)[C@H]3CC[C@]12C` [FINASTERIDE], the IC50 result in test [1] was “Not Active”; in test [3], 8.47 nM; in test [5], 218 nM.

Take `CC(C)(O)C(=O)Nc1ccc([N+](=O)[O-])c(C(F)(F)F)c1` [HYDROXYFLUTAMIDE]: the half-inhibitory concentration (IC50) in test [4] is 117 nM; in test [6] it was “Not Active”; in test [7] it was “Not Active”.
